Experimental data taken from publication PMC2745078 (Journal of medicinal chemistry, 2009).
Where two headings read alike, the source gives them in different places.

How the values were obtained:
human 2N4R tau [1] = target: T1, human 2N4R tau (Homo sapiens, UniProt P10636); conditions: near physiological buffer conditions and tau concentrations ref 9; cited from earlier work
Dye aggregation = format: physicochemical; conditions: for slope of double log plot of monomer versus dimer concentration / dissociation equilibrium constant for dimerization (Kdim): assembly buffer; for dissociation equilibrium constant for dimerization (Kdim): 1 h at 37°C, mean ± S.D.
human 2N4R tau [2] = target: T1, human 2N4R tau; assay: Filter trap assay for ODS-induced fibrillization of tau; format: biochemical
[3] = tested on: sarkosyl-insoluble tau in organotypic slices from JNPL3 transgenic mice (human tau P301L); assay: Organotypic slice culture, sarkosyl-insoluble tau; format: cell-based
In short: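 Cortex/hippocampus of postnatal day-10 JNPL3 mice cut at 400 μm and cultured on membrane inserts 14 days (25% serum). One hemisphere given test compound (0.1 nM–1 μM) for 7 days; contralateral hemisphere given 0.008% DMSO. RIPA extracts equalised for protein, incubated in 1% sarkosyl, spun at 100,000g. Pellet immunoblotted with CP27. Densitometry n = 3, normalised to vehicle; Student's t test.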

[4] = tested on: organotypic slices from JNPL3 transgenic mice; assay: Organotypic slice culture, cleaved PARP1 and α-tubulin levels; format: cell-based; conditions: seven days
cell culture models = cell culture models ref 21, 26, 25; cited from earlier work
human 2N4R tau [5] = target: T1, human 2N4R tau; conditions: electron microscopy assay format

T1 sequence (P10636 1-441 isoform P10636-8): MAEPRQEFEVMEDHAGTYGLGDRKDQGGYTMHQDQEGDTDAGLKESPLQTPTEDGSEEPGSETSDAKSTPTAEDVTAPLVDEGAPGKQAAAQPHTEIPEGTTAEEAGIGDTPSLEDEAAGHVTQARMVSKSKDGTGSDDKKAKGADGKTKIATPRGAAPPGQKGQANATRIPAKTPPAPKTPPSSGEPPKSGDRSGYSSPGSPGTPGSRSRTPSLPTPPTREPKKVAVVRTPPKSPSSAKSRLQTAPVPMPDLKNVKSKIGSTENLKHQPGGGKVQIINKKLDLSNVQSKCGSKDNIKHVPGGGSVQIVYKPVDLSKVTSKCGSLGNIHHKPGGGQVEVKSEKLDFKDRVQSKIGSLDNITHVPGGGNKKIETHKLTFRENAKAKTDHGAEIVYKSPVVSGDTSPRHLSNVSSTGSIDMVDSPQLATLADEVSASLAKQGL

For `CCC(/C=C1\Sc2ccc(OC)cc2N1CCO)=C\c1sc2ccc(OC)cc2[n+]1CCO.[I-]` [Compound 1], the IC50 (human 2N4R tau [1]) is given as “submicromolar”.

For `CCN1/C(=C/C=C/C=C/C=C/c2sc3ccccc3[n+]2CC)Sc2ccccc21.[I-]` [Compound 5], the “slope of double log plot of monomer versus dimer concentration” value (Dye aggregation) was 1.7 ± 0.1 and the “dissociation equilibrium constant for dimerization (Kdim)” value (from here on “dissociation equilibrium constant”) (Dye aggregation) was 0.68 ± 0.04 µM.

For `CCN1/C(=C/C=C/c2oc3ccccc3[n+]2CC)Oc2ccccc21.[I-]` [Compound 6], the inhibitory activity (human 2N4R tau [2]; at the highest concentration tested) was “essentially no inhibitory activity”.

For `CCN1/C(=C/C=C/C2=[N+](CC)c3ccccc3C2(C)C)C(C)(C)c2ccccc21.[I-]` [Compound 8], the dimerization (Dye aggregation; any concentration tested up to 96 μM) was “did not dimerize”.

For `CCCN1/C(=C/C=C/C2=[N+](CCC)c3ccccc3C2(C)C)C(C)(C)c2ccccc21.[I-]` [Compound 9], the “reduction of inhibitory potency” value (human 2N4R tau [2]; 9 (three-carbon N-alkyl) versus 8 (two-carbon)) was ~ 3 fold.

With `CCCCCCN1/C(=C/C=C/c2sc3ccccc3[n+]2CCCCCC)Sc2ccccc21.[I-]` [Compound 10] the inhibitory activity (human 2N4R tau [2]; at up to 10 μM concentration) was “completely eliminated activity”.

For `CCN1/C(=C/C(C)=C/c2sc3ccccc3[n+]2CC)Sc2ccccc21.[I-]` [Compound 11, 3,3’-diethyl-9-methylthiacarbocyanine iodide], the “decrease of IC50 by methyl meso substituent” value (human 2N4R tau [2]; 11 versus hydrogen meso compound) was 3 fold, the IC50 (human 2N4R tau [2]; IC50, filter trap assay) was about 300 nM and the “slope of double log plot of monomer versus dimer concentration” value (Dye aggregation) was 2.3 ± 0.1. For the same compound, the “dissociation equilibrium constant” value (Dye aggregation) was 20.9 ± 0.7 µM, the “concentration for dimerization relative to 1” value (Dye aggregation; higher than 1 under identical conditions) was 10.0 ± 0.2 fold and the “effect on tau aggregation” value ([3]; 100 nM, seven days) was “Inhibitory activity was lost”. For the same compound, the “effect on tau aggregation” value ([3]; 300 nM and above, seven days) was “tau aggregation was induced”, the “tau aggregation relative to DMSO vehicle alone” value ([3]; 1 – 10 nM, seven days) was ~ 50% and the “lowest media concentration inhibiting tau aggregation” value ([3]; organotypic slices) was 1 nM. For the same compound, the “levels of α-tubulin” value ([4]; 1 nM) was “unchanged”, the “levels of α-tubulin” value ([4]; 1 μM) was “depletion of α-tubulin” and the “levels of cleaved PARP1” value ([4]; any tested concentration) was “did not increase”. The “concentration initiating apoptosis and collapse of the microtubule cytoskeleton” value (cell culture models) was over 300 nM.

With `CC(/C=C1\Sc2ccccc2N1CCCS(=O)(=O)[O-])=C\c1sc2ccccc2[n+]1CCCS(=O)(=O)[O-].CC[n+]1ccccc1` [Compound 12] the inhibitory activity (human 2N4R tau [2]; at up to 10 μM concentration) was “completely lost”, the “slope of double log plot of monomer versus dimer concentration” value (Dye aggregation) was 1.8 ± 0.1 and the “dissociation equilibrium constant” value (Dye aggregation) was 7.5 ± 0.4 µM.

In the case of `CN(C)c1ccc2nc3ccc(N(C)C)cc3[s+]c2c1.[Cl-]` [Methylene blue, 3,7-bis(dimethylamino)phenothiazin-5-ium chloride], the behaviour as antagonist (human 2N4R tau [5]) is reported as “partial antagonist”.
